This is an account of results in ChEMBL document CHEMBL4834423, “Discovery of AG-270, a First-in-Class Oral MAT2A Inhibitor for the Treatment of Tumors with Homozygous MTAP Deletion” (J Med Chem, 2021).

Data set [1] has as its target S-adenosylmethionine synthase isoform type-2 (Homo sapiens, UniProt P31153). The data set is described as follows: Inhibition of recombinant human MAT2A expressed in baculovirus infected Sf9 cells assessed as S-adenosyl methionine production using L-methionine as substrate incubated for 60 mins followed by substrate addition and measured after 60 mins relative to control. More on the design: concentration or dose not given beside the values.

The nature of data set [2]: Solubility of compound at pH 2. Type of data set: physicochemical. To be noted: buffer.
Data set [3] in a line: Solubility of compound at pH 7.4. Type of data set: physicochemical. To be noted: buffer.
The nature of data set [4]: Protein binding in dog plasma assessed as unbound fraction. Format: ADME, cell-free, Canis lupus familiaris.
Data set [5] in a line: Protein binding in rat plasma assessed as unbound fraction. Type of data set: ADME, cell-free.
A short description of data set [6]: Protein binding in mouse plasma assessed as unbound fraction. Type of data set: ADME, cell-free.
Data set [7] is described as follows: Oral bioavailability in monkey at 5 mg/kg. Format: ADME, organism-based, Macaca mulatta. To be noted: rhesus monkey, in vivo.
Data set [8] addresses T1, UDP-glucuronosyltransferase 1A1 (Homo sapiens, UniProt P22309).
T1 sequence (P22309 whole entry): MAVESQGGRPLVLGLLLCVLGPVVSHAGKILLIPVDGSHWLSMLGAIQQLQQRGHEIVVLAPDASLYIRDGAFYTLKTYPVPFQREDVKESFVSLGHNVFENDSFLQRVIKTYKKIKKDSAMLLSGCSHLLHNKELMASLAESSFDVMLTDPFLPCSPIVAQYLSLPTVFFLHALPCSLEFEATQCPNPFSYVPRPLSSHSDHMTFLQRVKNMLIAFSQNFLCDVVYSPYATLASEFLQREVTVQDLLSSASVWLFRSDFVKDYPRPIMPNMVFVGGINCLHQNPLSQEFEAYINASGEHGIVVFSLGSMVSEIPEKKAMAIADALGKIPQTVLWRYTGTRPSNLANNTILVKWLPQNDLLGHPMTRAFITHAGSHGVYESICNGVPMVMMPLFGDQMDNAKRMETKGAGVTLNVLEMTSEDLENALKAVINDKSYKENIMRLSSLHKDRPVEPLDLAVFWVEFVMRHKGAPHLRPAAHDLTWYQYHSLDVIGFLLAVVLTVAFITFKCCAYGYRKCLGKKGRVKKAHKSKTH
Briefly: Inhibition of UGT1A1 (unknown origin). Type of data set: ADME.

Data set [9] has as its target T2, Solute carrier organic anion transporter family member 1B1 (Homo sapiens, UniProt Q9Y6L6).
T2 sequence (Q9Y6L6 whole entry): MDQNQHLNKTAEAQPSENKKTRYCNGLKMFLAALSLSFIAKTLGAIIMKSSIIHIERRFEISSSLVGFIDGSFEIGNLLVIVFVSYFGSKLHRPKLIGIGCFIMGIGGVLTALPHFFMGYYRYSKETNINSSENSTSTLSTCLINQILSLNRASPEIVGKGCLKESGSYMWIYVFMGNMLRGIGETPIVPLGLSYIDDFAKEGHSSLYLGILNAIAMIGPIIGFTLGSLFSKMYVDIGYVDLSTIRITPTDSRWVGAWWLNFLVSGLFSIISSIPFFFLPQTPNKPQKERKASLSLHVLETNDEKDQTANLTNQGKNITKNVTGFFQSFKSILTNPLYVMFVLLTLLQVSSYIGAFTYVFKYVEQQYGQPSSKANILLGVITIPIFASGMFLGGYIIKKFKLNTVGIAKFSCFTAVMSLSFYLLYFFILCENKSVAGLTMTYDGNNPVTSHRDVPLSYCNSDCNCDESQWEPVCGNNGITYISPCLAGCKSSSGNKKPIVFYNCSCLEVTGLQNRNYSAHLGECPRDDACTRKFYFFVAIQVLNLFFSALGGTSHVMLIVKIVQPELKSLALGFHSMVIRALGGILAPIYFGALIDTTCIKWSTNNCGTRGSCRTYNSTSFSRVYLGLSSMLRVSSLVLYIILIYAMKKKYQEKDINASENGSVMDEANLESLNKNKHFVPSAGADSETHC
Briefly: Inhibition of OATP1B1 (unknown origin). Format: ADME.

For data set [10], the target named is T3, Cytochrome P450 3A4 (Homo sapiens, UniProt P08684). The data set is described as follows: Inhibition of CYP3A4 (unknown origin). Format: ADME.
T3 sequence (P08684 whole entry): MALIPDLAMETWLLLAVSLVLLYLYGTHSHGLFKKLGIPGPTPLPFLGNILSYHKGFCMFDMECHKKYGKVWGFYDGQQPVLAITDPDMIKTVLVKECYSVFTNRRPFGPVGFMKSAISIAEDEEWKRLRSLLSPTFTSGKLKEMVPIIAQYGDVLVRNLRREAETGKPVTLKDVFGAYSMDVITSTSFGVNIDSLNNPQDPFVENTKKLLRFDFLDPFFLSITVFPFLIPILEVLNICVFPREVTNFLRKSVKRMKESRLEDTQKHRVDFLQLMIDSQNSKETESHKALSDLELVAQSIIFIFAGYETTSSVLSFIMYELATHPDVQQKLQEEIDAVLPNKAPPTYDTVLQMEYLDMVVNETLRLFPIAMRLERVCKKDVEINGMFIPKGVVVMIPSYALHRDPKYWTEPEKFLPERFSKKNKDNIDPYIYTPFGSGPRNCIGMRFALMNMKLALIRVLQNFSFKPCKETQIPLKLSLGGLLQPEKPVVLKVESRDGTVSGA
The target in data set [11] is Cytochrome P450 2D6 (Homo sapiens, UniProt P10635). The data set is described as follows: Inhibition of CYP2D6 (unknown origin). Format: ADME.
Sequence of Cytochrome P450 2D6 (P10635 whole entry): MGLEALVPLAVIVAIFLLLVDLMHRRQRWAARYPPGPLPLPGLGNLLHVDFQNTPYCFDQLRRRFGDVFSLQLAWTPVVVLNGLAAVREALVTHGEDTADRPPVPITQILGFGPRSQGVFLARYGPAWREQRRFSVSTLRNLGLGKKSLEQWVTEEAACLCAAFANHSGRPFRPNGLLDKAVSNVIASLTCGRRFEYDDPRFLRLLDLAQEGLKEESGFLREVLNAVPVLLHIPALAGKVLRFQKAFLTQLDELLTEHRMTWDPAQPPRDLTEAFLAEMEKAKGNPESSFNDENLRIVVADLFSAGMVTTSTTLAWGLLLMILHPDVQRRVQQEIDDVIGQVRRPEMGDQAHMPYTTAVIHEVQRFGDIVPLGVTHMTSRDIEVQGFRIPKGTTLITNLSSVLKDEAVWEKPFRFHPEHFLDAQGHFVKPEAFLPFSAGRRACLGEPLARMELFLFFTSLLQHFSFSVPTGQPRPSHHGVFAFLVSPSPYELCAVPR
Data set [12] has as its target T4, Cytochrome P450 2B6 (Homo sapiens, UniProt P20813).
T4 sequence (P20813 whole entry): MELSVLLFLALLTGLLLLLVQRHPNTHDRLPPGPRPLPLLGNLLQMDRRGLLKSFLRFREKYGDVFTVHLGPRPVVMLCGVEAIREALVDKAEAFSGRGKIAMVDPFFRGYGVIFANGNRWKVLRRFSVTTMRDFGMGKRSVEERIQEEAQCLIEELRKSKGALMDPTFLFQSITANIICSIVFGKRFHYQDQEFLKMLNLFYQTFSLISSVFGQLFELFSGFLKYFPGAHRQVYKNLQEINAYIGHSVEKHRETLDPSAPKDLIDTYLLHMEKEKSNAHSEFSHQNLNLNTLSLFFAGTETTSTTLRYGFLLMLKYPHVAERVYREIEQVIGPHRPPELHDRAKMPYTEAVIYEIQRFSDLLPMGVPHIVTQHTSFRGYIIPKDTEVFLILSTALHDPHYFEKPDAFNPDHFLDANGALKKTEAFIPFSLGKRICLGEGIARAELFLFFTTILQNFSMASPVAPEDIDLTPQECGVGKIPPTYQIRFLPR
The data set is described as follows: Inhibition of CYP2B6 (unknown origin) assessed as inactivation relative to control. Type of data set: ADME.

The target in data set [13] is T3, Cytochrome P450 3A4. Briefly: Inhibition of CYP3A4 (unknown origin) assessed as inactivation relative to control. Type of data set: ADME.
The test system of data set [14] is KP-4. The data set is described as follows: Anticancer activity in MTAP-null human KP-4 cells xenografted mouse model assessed as tumor growth inhibition at 100 mg/kg, po qd treated for 38 days relative to control. To be noted: KP-4, po, 912 h, time 38 day, read-out: TGI. Format: functional. In a few lines:
(§1)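 Subcutaneous KP4 MTAP-null xenograft mice, 12 per arm (60 animals), dosed orally once daily on days 24−38 at 10−200 mg/kg. Tumor SAM levels and plasma compound exposure were monitored; plasma sampled up to 24 h after the last dose. Mean tumor volume and body weight change were tracked; error bars are SEM.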
In general terms: A xenograft is tissue or cells of one species grown in another, often human tumour cells in immunodeficient mice.

Data set [15] relates to KP-4. The data set is described as follows: Anticancer activity in MTAP-null human KP-4 cells xenografted mouse model assessed as tumor growth inhibition at 200 mg/kg, po qd treated for 38 days relative to control. Type of data set: functional. To be noted: KP-4, po, 912 h, time 38 day, read-out: TGI. In a few lines: as §1
The test system of data set [16] is KP-4. Briefly: Anticancer activity in MTAP-null human KP-4 cells xenografted mouse model assessed as inhibition of SAM production at 10 mg/kg, po qd treated for 38 days relative to control. Format: functional. The note with it: KP-4, po, 912 h, time 38 day. In a few lines: as §1
Data set [17] relates to KP-4. The data set is described as follows: Anticancer activity in MTAP-null human KP-4 cells xenografted mouse model assessed as inhibition of SAM production at 200 mg/kg, po qd treated for 38 days relative to control. Format: functional. The note with it: KP-4, po, 912 h, time 38 day. The method in brief:
as §1

Data set [18] in a line: Toxicity in MTAP-null human KP-4 cells xenografted mouse model assessed as body weight change at 10 to 200 mg/kg, po qd treated for 38 days. To be noted: in vivo, 912 h, dose 10-200 mg/kg, time 38 day. Format: organism-based. The method in brief: as §1
The subject of data set [19] is HCT-116. The data set is described as follows: Anticancer activity in MTAP-null human HCT116 cells xenografted mouse model assessed as tumor growth inhibition at 10 mg/kg, po qd treated for 38 days relative to control. Type of data set: functional. To be noted: HCT-116, po, 912 h, time 38 day, read-out: TGI.
The nature of data set [20]: cells. The note with it: Homo sapiens, HCT-116, 72 h.

Sequence of S-adenosylmethionine synthase isoform type-2 (P31153 whole entry, looked up, canonical isoform): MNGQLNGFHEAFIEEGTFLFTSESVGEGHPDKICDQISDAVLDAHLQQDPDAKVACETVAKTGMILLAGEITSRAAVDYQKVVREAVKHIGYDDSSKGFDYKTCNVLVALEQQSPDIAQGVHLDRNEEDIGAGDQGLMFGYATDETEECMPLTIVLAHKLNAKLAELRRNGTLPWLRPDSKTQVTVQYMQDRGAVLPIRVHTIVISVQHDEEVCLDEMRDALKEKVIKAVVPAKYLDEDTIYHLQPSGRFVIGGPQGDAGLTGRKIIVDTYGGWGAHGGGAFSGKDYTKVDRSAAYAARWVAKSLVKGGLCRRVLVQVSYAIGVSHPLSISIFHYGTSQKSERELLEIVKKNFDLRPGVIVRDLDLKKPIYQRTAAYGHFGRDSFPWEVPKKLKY

For `COc1ccc(-c2c(Nc3ccccn3)[nH]c3c(C4=CCCCC4)c(-c4ccccc4)nn3c2=O)cc1`, the inhibition – broadly, the change of the read-out against control, counted positive when it falls – in data set [1] was 91%. Also, the solubility (commonly the concentration that dissolves in the medium under given conditions) was less than 0.5 µM in data set [2] and less than 0.1 µM in data set [3]. The fraction unbound (commonly free concentration divided by total concentration) in data set [4] is 0.028; in data set [5], 0.016; in data set [6], 0.0028. The bioavailability (in general, dose-corrected exposure relative to a reference, in per cent) in [7] is 31%. The IC50 – broadly, the midpoint of a concentration-inhibition curve – in data set [8] is 1100 nM; in data set [9], 2100 nM; in data set [10], more than 10 µM; in [11] it was more than 10 µM; in [20], 20 µM. Besides, the INH is more than 3.6 µM in data set [12] and more than 50 µM in [13]. Moreover, the inhibition in vivo at 100 mg/kg in data set [14] was 66%. For the same molecule, the inhibition in vivo at 200 mg/kg was determined as 67% in data set [15] and 81.1% in data set [17]. Moreover, the inhibition in vivo at 10 mg/kg in data set [16] stood at 33.4%; in data set [19], 75%. Also, in data set [18], the Activity result was “Non-Toxic”.
